An excerpt weighted towards active compounds, which were near 1.7% of everything screened.
Scp1 inh = blocks human Scp-1 phosphatase activity | inhibition, % at 20 µM | Recombinant Scp1, phosphopeptide, malachite green phosphate absorbance | AID 493091 | Q9GZU7 | 0.88% of 340,000 active;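 active = inhibition above about 50% at 20 µM, limit read from the data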
Target sequence (Q9GZU7 76-261 limits assumed): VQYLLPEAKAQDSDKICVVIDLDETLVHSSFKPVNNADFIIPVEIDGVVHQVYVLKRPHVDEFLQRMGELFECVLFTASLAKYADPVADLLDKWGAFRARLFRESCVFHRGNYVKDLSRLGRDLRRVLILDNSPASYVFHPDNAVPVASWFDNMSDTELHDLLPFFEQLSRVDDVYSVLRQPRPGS
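assay system = SCP-1 phosphatase catalytic domain, residues 76-261 | buffer or medium = 50 mM Tris acetate pH 5.5, 0.005% Tween-20, 10 mM MgCl2 | incubation = enzyme reaction 45 min at room temperature, colour 5 min, stabilisation 30 min | signal = Phosphate-binding colour reagent, absorbance read at 630 nm | measure = % inhibition at 20 µM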
STEP block = inhibitors of human striatal-enriched phosphatase STEP | recombinant STEP, OMFP fluorogenic substrate, fluorescence | P54829 | AID 588621 | inhibition, % at 20 µM | 0.25% of 360,000 active;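 active = inhibition at 20 µM, scaled per plate between control wells, above about 37%, limit read from the data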
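System: STEP phosphatase, cell-free reaction; Buffer or medium: Bis-Tris pH 6.0 buffer with DTT, detergent; Incubation: 20 min at room temperature, dark; Measured by: fluorescence, 480/540 nm.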
DNMT1 block = DNMT1 (human) enzyme inhibition | P26358 | DNMT1 molecular beacon, Hinp1I cleavage, fluorescence | inhibition (reported as % activation of signal), % at 10 µM | 0.83% of 360,000 active; in the data active = inhibition above about 50%
SUMO1 PPI mod = modulators of human SUMO1-mediated protein-protein interactions; P63165; SUMO1 binding to a labelled peptide, TR-FRET, 1 h; inhibition, % at 20 µM; 0.33% of 360,000 active; AID 602429; in the data active = inhibition above about 37%
Target sequence (P63165 whole entry, looked up): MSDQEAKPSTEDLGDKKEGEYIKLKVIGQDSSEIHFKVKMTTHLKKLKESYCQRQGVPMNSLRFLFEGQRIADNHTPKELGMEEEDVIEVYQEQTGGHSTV
LMPTP block = LMPTP (human) inhibition; P24666; recombinant LMPTP-A, OMFP fluorogenic substrate, fluorescence intensity; 0.22% of 360,000 active; inhibition, % at 20 µM; AID 651560;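 active = compounds that cut the enzyme signal by at least half of the control window in the single-dose screen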
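Assay system: LMPTP-A phosphatase enzyme | Input: 0.625 nM enzyme | Also added: Fluorogenic phosphatase substrate OMFP at 400 µM final | Compound dosing: One test concentration per compound, 20 µM, with 3% DMSO overall | Schedule: 50 min enzyme reaction at room temperature, protected from light | Signal: Fluorescence intensity | Benchmarks: no-enzyme and uninhibited controls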
DNMT1 interf DR = beacon fluorescence artifact, dose response counter-screen; molecular beacon fluorescence, spectral interference counter-screen; 200 tested, under 10 active; shares compounds with DNMT1 block; AID 602382; IC50, µM; call rule not given here
DNMT1 inh conf = confirmation of human DNMT1 inhibitors | shares compounds with DNMT1 block | inhibition, % at 10 µM | AID 602385 | 8% of 2,300 active | DNMT1 molecular beacon HinP1I cleavage, fluorescence;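 active = average inhibition of at least 30% in the single-concentration confirmation test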
Beacon interf = beacon fluorescence artifact counter-screen. shares compounds with DNMT1 block. DNMT1 molecular beacon spectral interference counterscreen, fluorescence 485/520. activation (fluorescence interference), % at 10 µM. 1% of 2,300 active;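 active = activation of at least 30% at 10 µM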;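 note: DNMT1 catalytic domain with a HinP1I cleavage step and a FAM/dabcyl DNA beacon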
Hits are given with their value; n = inactive; x = not tested or not shown.

SMILES	Scp1 inh	STEP block	DNMT1 block	SUMO1 PPI mod	LMPTP block	DNMT1 inh conf	Beacon interf	others
CCOC(=O)c1c(-c2ccc(F)cc2)csc1/N=C/N(C)C	n	n	n	n	n	x	x
Clc1ccc2nc(-c3ccco3)c(Cc3ccccc3)n2c1	x	n	64	n	n	n	n
CCC1(C)NC(=O)N(CC(=O)Nc2sc3c(c2C(=O)OC)CCCCC3)C1=O (centres undefined)	n	n	n	n	n	x	x
O=C(O)c1ccc(-n2cccc2/C=C2/NC(=O)N(c3cccc(Cl)c3)C2=O)cc1	77	43	94	n	n	84	n	DNMT1 interf DR=n
O=C(O)c1cccc(-n2cccc2/C=C2\NC(=O)N(Cc3ccc(F)cc3)C2=O)c1	n	n	107	n	n	n	n
O=C(c1ccc(Cl)c(S(=O)(=O)N2CCCC2)c1)N1CCCC(C(F)(F)F)C1 (centres undefined)	n	n	n	n	n	x	x
Cn1c(=O)[nH]c(=O)c2c1nc(SCCN1CCCCC1)n2Cc1ccccc1	n	n	n	n	n	x	x
COC(=O)CN1C(=O)[C@H]2[C@@H](c3ccc(C)o3)N3C(=O)CN(CCO)C(=O)[C@@]3(C)[C@H]2C1=O	n	n	103	n	n	n	n
Nc1c(C(=O)Nc2ccccc2Cl)nnn1-c1ccc2c(c1)OCCO2	n	n	n	n	n	x	x
O=S(=O)(c1cccc2ccccc12)N1CCSC1	n	n	n	n	n	x	x
CCc1nc2c(OCc3ccc(Cl)cc3Cl)cccn2c1N(C=O)Cc1ccc(OC)cc1	x	n	n	n	n	x	x
O=C(NCc1ccco1)c1nc2c(nnn2Cc2ccccc2Cl)c(=O)[nH]1	n	n	n	n	n	x	x
O=C(O)c1ccc(-n2cccc2/C=C2/SC(=O)N(CC(=O)N3CCCC3)C2=O)cc1	76	93	91	81	n	81	n	DNMT1 interf DR=n
C=CCn1c(N)c(C(=O)OCCC)c2nc3ccccc3nc21	n	n	59.7	n	n	n	n
COc1ccc(NS(=O)(=O)c2cc(C(=O)N3CCCCCC3)ccc2C)cc1	n	n	n	n	n	x	x
CCc1ccc(NC(=O)Cn2c(=O)c3cccn3c3ccccc32)cc1	n	n	55	n	n	n	n
COc1ccc(C2c3c(-c4ccccc4O)n[nH]c3C(=O)N2Cc2ccco2)cc1 (centres undefined)	n	n	66.3	n	n	n	n
O=C1NC(=S)N/C1=C/c1cccn1-c1ccc([N+](=O)[O-])cc1	n	n	55	n	n	n	n
O=C(O)c1cc([N+](=O)[O-])ccc1-c1ccc([N+](=O)[O-])cc1C(=O)O	x	n	60.8	n	n	n	n
Cc1cc(C(=O)N/N=C/c2ccc(-c3ccc(C)c(Cl)c3)o2)n[nH]1	n	n	n	n	n	x	x
Cc1cc2nc3c(=O)n(CCc4ccccc4)c(=O)[nH]c3nc2cc1N	n	n	63.4	n	n	65.5	90.4
CCOc1ccc(-c2cc(C(=O)NCCCN3CCCC3)c3ccccc3n2)cc1	n	n	n	n	n	x	x
COc1ccc(Cl)cc1-c1cc(C(=O)NCc2cccc(C(F)(F)F)c2)[nH]n1	x	n	58	n	n	n	n
COc1ccc(N(C(=O)Cn2nnc(-c3ccccc3F)n2)C(C(=O)NCC2CCCO2)c2ccc(Cl)cc2)cc1 (centres undefined)	n	n	53	n	n	n	n
O=C(O)C1CC(Br)C(Br)CC1C(=O)O (centres undefined)	x	n	n	n	n	x	x
Cc1ccc(NC(=O)CC2C(=O)N(Cc3ccccc3)C(=S)N2NC(=O)c2ccccc2)c(C)c1 (centres undefined)	n	n	81	n	n	n	n
O=C(c1cccc(C(F)(F)F)c1)N1CCOc2ccccc21	n	n	53.7	n	n	n	n
